The source made the active and inactive calls. The calls are words filed in the database; no cut-off is given here.
Experiments:
[1] = test system: Radical scavenging activity; assay: Antioxidant activity assessed as DPPH radical scavenging activity; assay type: functional
[2] = target: Xanthine dehydrogenase/oxidase (Homo sapiens, UniProt P47989); assay: Inhibition of xanthine oxidase
Procedure, shortened: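 Xanthine oxidase activity measured at 25 °C with xanthine as substrate, in 70 mM phosphate buffer (pH 7.5), following a modified published protocol. Compounds were taken from 30 mM DMSO stocks diluted in DMSO, with final DMSO below 0.5% (v/v).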

[3] = test system: RAW264.7; assay: Inhibition of LPS-induced nitric oxide generation in mouse RAW264.7 cells pretreated 1 hr before LPS challenge by Griess method; assay type: functional, cell-based
Procedure, shortened: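 Plated RAW 264.7 cells were preincubated with compound for 1 h at 37 °C, then stimulated with LPS at 1 µg/mL for 24 h. Nitrite accumulated in the medium was measured by the Griess reaction. Results are % inhibition at a single concentration or IC50 from concentration curves. Data are means ± SD, n = 3–6. Final DMSO <0.5%.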

[4] = test system: Neutrophil; assay: Inhibition of PMA-stimulated super oxide anion generation in Sprague-Dawley rat neutrophils; assay type: functional, cell-based
Procedure, shortened: (§1)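 Peripheral blood neutrophils were isolated from Sprague-Dawley rats. Stimulus was fMLP (0.3 µM) with cytochalasin B (5 µg/mL) for 30 min, or PMA (3 nM). Superoxide was measured as SOD-inhibitable cytochrome c reduction. DPI was the reference inhibitor. IC50 was taken from concentration–response curves; means ± SD, n = 3–6.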

[5] = test system: Nucleic Acid; assay: Inhibition of superoxide anion induced DNA damage of Escherichia coli pBR322 at 300 uM by gel electrophoresis; assay type: functional
Procedure, shortened: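 Supercoiled pBR322 plasmid DNA (1 µg/µL) was exposed to xanthine (2 mM)/xanthine oxidase (0.7 U/mL) in 10 mM phosphate buffer, pH 7.4, with compound for 20 min at 37 °C. SOD and quercetin served as comparators. Mixtures were electrophoresed on 1.0% agarose with ethidium bromide (0.05 µg/mL) in TAE, 100 V, 30 min.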

[6] = test system: Neutrophil; assay: Inhibition of fMLP/cytochalasin B-stimulated super oxide anion generation in Sprague-Dawley rat neutrophils; assay type: functional, cell-based; procedure, shortened: as §1
[7] = test system: RAW264.7; assay: Inhibition of LPS-induced iNOS protein expression in mouse RAW264.7 cells at 3 uM pretreated 1 hr before LPS challenge by Western blot; assay type: functional, cell-based
Procedure, shortened: (§2)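 RAW 264.7 cells were pretreated 1 h with compound at 3 or 10 µM, then given LPS at 50 ng/mL for 24 h. Cells were washed with PBS, lysed in Laemmli SDS buffer and run on 10% SDS–PAGE, then transferred to PVDF and blocked in 5% milk/TBST. Blots were probed with monoclonal anti-iNOS (1:1000, 1 h) and HRP anti-mouse IgG (1:10,000), with ECL detection.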

[8] = test system: RAW264.7; assay: Inhibition of LPS-induced iNOS protein expression in mouse RAW264.7 cells at 10 uM pretreated 1 hr before LPS challenge by Western blot; assay type: functional, cell-based; procedure, shortened: as §2
[9] = test system: RAW264.7; assay: Inhibition of LPS-induced TNFalpha release in mouse RAW264.7 cells pretreated 1 hr before LPS challenge by enzyme immunoassay; assay type: functional, cell-based
Procedure, shortened: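 RAW 264.7 murine macrophages were incubated with compound (diluted from DMSO stock; final DMSO <0.5% v/v), then stimulated with LPS. Secreted TNF-α in culture supernatant was quantified by EIA kit. Data are means ± SD, n = 3–6. IC50 was taken from concentration–response curves.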

Xanthine dehydrogenase/oxidase, sequence (P47989 whole entry): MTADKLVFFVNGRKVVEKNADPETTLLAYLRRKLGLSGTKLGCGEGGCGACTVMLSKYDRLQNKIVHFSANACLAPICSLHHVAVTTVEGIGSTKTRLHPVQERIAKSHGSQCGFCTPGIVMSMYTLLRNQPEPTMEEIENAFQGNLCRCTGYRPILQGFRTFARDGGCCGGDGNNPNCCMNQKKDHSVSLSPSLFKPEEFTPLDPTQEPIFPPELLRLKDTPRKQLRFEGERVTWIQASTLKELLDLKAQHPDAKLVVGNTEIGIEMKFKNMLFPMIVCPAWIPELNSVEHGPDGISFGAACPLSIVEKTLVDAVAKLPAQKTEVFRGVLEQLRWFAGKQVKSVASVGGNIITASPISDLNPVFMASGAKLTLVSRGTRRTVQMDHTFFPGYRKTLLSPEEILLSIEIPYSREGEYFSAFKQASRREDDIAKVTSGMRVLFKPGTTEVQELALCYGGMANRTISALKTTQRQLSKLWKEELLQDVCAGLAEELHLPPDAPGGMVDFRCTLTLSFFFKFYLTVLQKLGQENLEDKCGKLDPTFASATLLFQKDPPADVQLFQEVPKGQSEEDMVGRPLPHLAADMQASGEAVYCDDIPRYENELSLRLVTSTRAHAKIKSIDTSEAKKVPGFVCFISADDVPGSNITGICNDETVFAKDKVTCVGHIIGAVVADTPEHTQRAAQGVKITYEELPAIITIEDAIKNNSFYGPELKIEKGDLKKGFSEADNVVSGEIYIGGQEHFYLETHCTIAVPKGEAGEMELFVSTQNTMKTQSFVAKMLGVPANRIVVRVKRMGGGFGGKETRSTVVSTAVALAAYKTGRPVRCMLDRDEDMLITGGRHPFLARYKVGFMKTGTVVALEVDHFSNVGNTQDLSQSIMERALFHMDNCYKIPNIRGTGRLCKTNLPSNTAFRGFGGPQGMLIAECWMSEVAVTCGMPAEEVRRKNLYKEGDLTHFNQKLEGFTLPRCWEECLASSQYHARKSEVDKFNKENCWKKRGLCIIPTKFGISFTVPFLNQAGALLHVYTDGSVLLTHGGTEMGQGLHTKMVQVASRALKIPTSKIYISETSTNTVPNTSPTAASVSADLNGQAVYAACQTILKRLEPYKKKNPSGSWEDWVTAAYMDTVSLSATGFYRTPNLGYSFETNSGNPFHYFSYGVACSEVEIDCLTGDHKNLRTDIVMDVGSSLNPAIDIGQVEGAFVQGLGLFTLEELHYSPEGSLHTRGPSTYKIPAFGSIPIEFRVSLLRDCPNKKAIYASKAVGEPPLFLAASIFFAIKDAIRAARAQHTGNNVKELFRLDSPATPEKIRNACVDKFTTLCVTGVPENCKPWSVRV

IC50 [3] [µM]	IC50 [9] [µM]	Compound	inhibition [1]	inhibition [5]	inhibition [9]	also measured
13.1	–	C=C(C)[C@@H]1CC[C@]2(C)[C@H](C(=O)C=C3[C@@H]4C[C@@](C)(C(=O)NC(C)C)CC[C@]4(C)CC[C@]32C)[C@@]1(C)CCC(=O)OC	inactive	Active	–	IC50 [4]: 15.6 µM; inhibition [4]: Dose-dependent effect; inhibition [7]: Active; inhibition [8]: Active
–	27.7	C=C(C)[C@@H]1CC[C@]2(C)[C@H](C(=O)C=C3[C@@H]4C[C@@](C)(C(=O)Nc5ccccc5)CC[C@]4(C)CC[C@]32C)[C@@]1(C)CCC(=O)O	–	–	Dose-dependent effect	–
–	2.3	C=C(C)[C@@H]1CC[C@]2(C)[C@H](C(=O)C=C3[C@@H]4C[C@@](C)(C(=O)OCc5ccccc5)CC[C@]4(C)CC[C@]32C)[C@@]1(C)CCC(=O)O	–	–	Dose-dependent effect	–
–	26.1	C=C(C)[C@@H]1CC[C@]2(C)[C@H](C(=O)C=C3[C@@H]4C[C@@](C)(C(=O)OC)CC[C@]4(C)CC[C@]32C)[C@@]1(C)CCC(=O)O	–	–	Dose-dependent effect	–
> 30	–	C=C(C)[C@@H]1CC[C@]2(C)[C@H](C(=O)C=C3[C@@H]4C[C@@](C)(C(=O)OC)CC[C@]4(C)CC[C@]32C)[C@@]1(C)CCC(=O)OC	–	–	–	–

Second part, the compound before the results:

Compound	IC50 [3] [µM]	IC50 [9] [µM]	inhibition [1]	inhibition [5]	inhibition [9]	also measured
Oc1ncnc2[nH]ncc12 [ALLOPURINOL]	–	–	inactive	–	–	inhibition (INH) [2]: Not Active
CC(=N)NCc1cccc(CN)c1 [1400W]	1.5	–	–	–	–	–
COC(=O)[C@@]1(C)CC[C@]2(C)CC[C@]3(C)C(=CC(=O)[C@@H]4[C@@]5(C)CCC(=O)OC(C)(C)[C@@H]5CC[C@]43C)[C@@H]2C1	–	–	inactive	Active	–	IC50 [4]: 12.9 µM; inhibition [4]: Dose-dependent effect
C=C(C)[C@@H]1CC[C@]2(C)[C@H](C(=O)C=C3[C@@H]4C[C@@](C)(C(=O)O)CC[C@]4(C)CC[C@]32C)[C@@]1(C)CCC(=O)O	–	–	inactive	Active	–	IC50 [6]: 7 µM; inhibition [6]: Dose-dependent effect
C=C(C)[C@@H]1CC[C@]2(C)[C@H](C(=O)C=C3[C@@H]4C[C@@](C)(C(=O)Nc5ccccc5)CC[C@]4(C)CC[C@]32C)[C@@]1(C)CCC(=O)OC	–	15.5	–	–	Dose-dependent effect	–
C=C(C)[C@@H]1CC[C@]2(C)[C@H](C(=O)C=C3[C@@H]4C[C@@](C)(C(=O)OC(C)C)CC[C@]4(C)CC[C@]32C)[C@@]1(C)CCC(=O)OC	> 30	–	–	–	–	–
CC1(C)C(=O)CC[C@]2(C)[C@H]3C(=O)C=C4[C@@H]5C[C@@](C)(C(=O)O)CC[C@]5(C)CC[C@@]4(C)[C@]3(C)CC[C@@H]12	> 30	–	inactive	Active	–	IC50 [6]: 10.3 µM; inhibition [6]: Dose-dependent effect; inhibition (INH) [2]: Not Active
c1ccc2c(c1)[I+]c1ccccc1-2 [DIPHENYLENEIODONIUM CHLORIDE]	–	–	–	–	–	IC50 [6]: 2.7 µM; inhibition [6]: Dose-dependent effect; IC50 [4]: 1.8 µM; inhibition [4]: Dose-dependent effect
O=c1c(-c2ccc(O)cc2)coc2cc(O)cc(O)c12 [GENISTEIN]	–	26.5	–	–	Dose-dependent effect	–
C=C(C)[C@@H]1CC[C@]2(C)[C@H](C(=O)C=C3[C@@H]4C[C@@](C)(C(=O)NC(C)C)CC[C@]4(C)CC[C@]32C)[C@@]1(C)CCC(=O)O	–	–	inactive	Active	–	IC50 [6]: 9.8 µM; inhibition [6]: Dose-dependent effect
CC1(C)[C@@H](O)CC[C@]2(C)[C@H]3C(=O)C=C4[C@@H]5C[C@@](C)(C(=O)O)CC[C@]5(C)CC[C@@]4(C)[C@]3(C)CC[C@@H]12 [ENOXOLONE]	–	1.3	–	–	Dose-dependent effect	–
C=C(C)[C@@H]1CC[C@]2(C)[C@H](C(=O)C=C3[C@@H]4C[C@@](C)(C(=O)OCc5ccccc5)CC[C@]4(C)CC[C@]32C)[C@@]1(C)CCC(=O)OC	> 30	13.7	inactive	Active	Dose-dependent effect	IC50 [4]: 17 µM; inhibition [4]: Dose-dependent effect
